Our source for the Activity and inhibition values is ChEMBL document CHEMBL3352644, “Selenadiazole derivatives as potent thioredoxin reductase inhibitors that enhance the radiosensitivity of cancer cells” (Eur J Med Chem, 2014).

In assay [1] the target is c-Jun N-terminal kinase, JNK (Homo sapiens) (UniProt P45983+P53779+P45984). The assay is described as follows: Induction of JNK phosphorylation in human A375 cells at 4 ug/mL incubated for 18 hrs by Western blotting method. The format is cell-based. Particulars: A-375. The essentials: (§1)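 A375 cells pretreated 6 h with compound at 4 µg/ml, given 0 or 8 Gy X-ray, then incubated 12 h more. Lysed in RIPA buffer, pH 7.4, with protease and phosphatase inhibitors; 50 µg protein run on SDS-PAGE and blotted to nitrocellulose. Blocked in 5% milk; primary antibodies 1:1000, 10 h at 4 °C; HRP secondary 1:2000.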
(In general: A western blot detects proteins with antibodies after separation by electrophoresis.)

Assay [2] has as its system A-375. The assay is described as follows: Induction of cell cycle arrest in human A375 cells assessed as accumulation at G1/G0 phase at 4 ug/mL incubated for 6 hrs followed by irradiation with 8 Gy X-ray at 37 degC for 12 hrs by propidium iodide staining based flow cytometry (reference value: 44.9%). The format is functional. The essentials: (§2)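 A375 cells treated at 10 or 4 µg/ml for 6 h, given 0 or 8 Gy X-ray, then 12 h more. Trypsinized, washed in PBS, fixed overnight in ice-cold 75% ethanol at −20 °C. Stained with propidium iodide, 30 min at 37 °C in the dark; DNA content and sub-G1 population read by flow cytometry.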
Background: A flow cytometer gives signals particle by particle.

The subject of assay [3] is A-375. The experiment in a line: Reduction in Trx expression in human A375 cells at 2 ug/mL incubated for 6 hrs followed by irradiation with 8 Gy X-ray at 37 degC for 12 hrs by Western blotting method. The assay is classed as functional, cell-based.
The test system of assay [4] is A-375. The assay is described as follows: Induction of apoptosis in human A375 cells assessed as caspase 3 activation at 2 ug/mL incubated for 18 hrs by Western blotting method. The assay is classed as functional, cell-based. The essentials:
(§3)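 A375 cells treated with 2 µg/ml alone or with 8 Gy X-ray (6 h pretreatment, then 12 h; 18 h total). RIPA lysates (50 µg protein) run on SDS-PAGE and immunoblotted for caspases and PARP cleavage. Reprobed for β-actin as loading control.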

Assay [5] deals with A-375. The experiment in a line: Induction of ROS generation in human A375 cells at 4 ug/mL […] by DCF and DHE dye based fluorescence assay. The format is functional, cell-based.
In assay [6] the test system is A-375. The assay is described as follows: Induction of apoptosis in human A375 cells assessed as PARP cleavage at 2 ug/mL incubated for 6 hrs followed by irradiation with 8 Gy X-ray at 37 degC for 12 hrs by Western blotting method. The assay is classed as functional, cell-based. The essentials: as §3
The test system of assay [7] is A-375. The experiment in a line: Induction of apoptosis in human A375 cells assessed as caspase 8 activation at 2 ug/mL incubated for 6 hrs followed by irradiation with 8 Gy X-ray at 37 degC for 12 hrs by Western blotting method. The assay is classed as functional, cell-based. The essentials: as §3
In assay [8] the test system is A-375. The assay is described as follows: Induction of cell shrinkage in human A375 cells incubated for 6 hrs followed by irradiation with 8 Gy X-ray at 37 degC for 12 hrs by microscopy. The assay is classed as functional, cell-based. The essentials: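 A375 cells in DMEM with 10% FBS, 37 °C, 5% CO2. Pretreated with agent 6 h, then 0 or 8 Gy X-ray from a linear accelerator at 1.5 Gy/min, room temperature. Incubated a further 12 h; morphology imaged.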

Assay [9] has as its system A-375. The experiment in a line: Induction of apoptosis in human A375 cells assessed as caspase 8 activation at 2 ug/mL incubated for 18 hrs by Western blotting method. The format is functional, cell-based. The essentials: as §3
The test system of assay [10] is A-375. The experiment in a line: Induction of cell morphological changes in human A375 cells incubated for 6 hrs followed by irradiation with 8 Gy X-ray at 37 degC for 12 hrs by microscopy. The assay is classed as functional, cell-based.
Assay [11] relates to A-375. The assay is described as follows: Increase in Bax expression in human A375 cells at 4 ug/mL incubated for 6 hrs followed by irradiation with 8 Gy X-ray at 37 degC for 12 hrs by Western blotting method. The assay is classed as functional, cell-based. The essentials:
as §1

The species entered for the next assay is Homo sapiens. The assay is described as follows: Binding affinity to PMB-AGUVGAGLIK TrxR model peptide (unknown origin) at peptide to compound molar ratio of 1:1 at 37 degC for 18 hrs by MALDI-TOF-MS/MS assay. The essentials: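 Pre-reduced TrxR model peptide PMB-Ala-Gly-Sec-Val-Gly-Ala-Gly-Leu-Ile-Lys incubated with compound at 1:1 molar ratio, 37 °C, 18 h; adducts examined by MALDI-TOF MS, looking for compound-derived mass shifts and fragment peaks.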

Assay [12] has as its system A-375. The experiment in a line: Induction of apoptosis in human A375 cells assessed as caspase 3 activation at 2 ug/mL incubated for 6 hrs followed by irradiation with 8 Gy X-ray at 37 degC for 12 hrs by Western blotting method. The assay is classed as functional, cell-based. The essentials: as §3
In assay [13] the test system is A-375. The experiment in a line: Induction of apoptosis in human A375 cells assessed as caspase 9 activation at 2 ug/mL incubated for 18 hrs by Western blotting method. The format is functional, cell-based. The essentials: as §3
In assay [14] the target is Thioredoxin reductase (Homo sapiens) (UniProt Q16881+Q9NNW7+Q86VQ6). The experiment in a line: Inhibition of TrxR antioxidant enzyme activity in human A375 cells at 2 ug/mL after 18 hrs by insulin reduction assay. The note with it: A-375. The format is cell-based.
Assay [15] has as its system A-375. The assay is described as follows: Induction of apoptosis in human A375 cells assessed as caspase PARP cleavage at 2 ug/mL incubated for 18 hrs by Western blotting method. The assay is classed as functional, cell-based. The essentials:
as §3

For assay [16], the system named is A-375. The experiment in a line: Increase in Bid cleavage in human A375 cells at 4 ug/mL incubated for 18 hrs by Western blotting method. The assay is classed as functional, cell-based. The essentials: as §1
For assay [17], the system named is A-375. The assay is described as follows: Induction of cell cycle arrest in human A375 cells assessed as accumulation at S phase at 4 ug/mL incubated for 6 hrs followed by irradiation with 8 Gy X-ray at 37 degC for 12 hrs by propidium iodide staining based flow cytometry (reference value: 7.9%). The assay is classed as functional. The essentials: as §2
Assay [18] relates to A-375. The assay is described as follows: Increase in Bax expression in human A375 cells at 4 ug/mL incubated for 18 hrs by Western blotting method. The format is functional, cell-based. The essentials:
as §1

Assay [19] deals with A-375. The assay is described as follows: Induction of apoptosis in human A375 cells assessed as caspase 8 activation at 2 ug/mL incubated for 6 hrs followed by irradiation with 8 Gy X-ray at 37 degC for 12 hrs by fluorometric assay. The assay is classed as functional, cell-based. The essentials: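 Cells seeded at 1 × 10⁶ per 10 cm dish and treated with 2 µg/ml alone or with 8 Gy X-ray for 18 h total. RIPA lysates clarified by spinning at 12,000 rpm for 5 min; 80 µg protein given Ac-DEVD-AMC (caspase-3), Ac-IETD-AMC (caspase-8) or Ac-LEHD-AMC (caspase-9). Incubated 2 h at 37 °C in the dark; fluorescence at 380/440 nm.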

Assay [20] deals with A-375. The experiment in a line: Reduction in Bcl-2 expression in human A375 cells at 4 ug/mL incubated for 18 hrs by Western blotting method. The format is functional, cell-based. The essentials: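 A375 cells given […] for 6 h, then 0 or 8 Gy X-ray at 1.5 Gy/min and 12 h further culture. Lysis in ice-cold RIPA, pH 7.4, with protease and phosphatase inhibitors; protein by BCA. […] protein per lane on SDS-PAGE, transferred to nitrocellulose. Blocked in 5% milk/TBST. Primary 1:1000, 10 h, 4 °C; HRP secondary 1:2000, 1.5 h.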

Assay [21] deals with A-375. The assay is described as follows: Induction of ROS generation in human A375 cells at 4 ug/mL incubated for 6 hrs followed by irradiation with 8 Gy X-ray at 37 degC for 12 hrs by DCF and DHE dye based fluorescence assay. The assay is classed as functional, cell-based. The essentials: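 A375 cells (4 × 10⁴/well) cultured 24 h, then treated 6 h at 8 or 16 µg/ml or at 2 or 4 µg/ml, and given 0 or 8 Gy X-ray. Loaded with H₂DCF or DHE for 30 min at 37 °C in the dark. Fluorescence read at 485/535 nm (DCF) or 480/610 nm (DHE); % of control.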

Active and inactive are the calls of the source. The calls are words filed in the database; no cut-off is given here.

In the case of `COc1cc(-c2nc3cc(-c4ccc5n[se]nc5c4)ccc3[nH]2)cc(OC)c1OC`, the outcome (in assay [1]; in the assay on A-375 [3]; in the assay on A-375 [4]; in the assay with A-375 [5]; with A-375 [6]; with A-375 [7]) was Active. The outcome with A-375 [8], in the assay on A-375 [9], in the assay on A-375 [10], with A-375 [11], in the assay filed under Homo sapiens and in the assay on A-375 [12] was Active. The result in the assay on A-375 [13], with A-375 [15], in the assay on A-375 [16], in the assay on A-375 [18], with A-375 [19] and in the assay with A-375 [20] was Active. In addition, in the assay on A-375 [21], the result was Active. For the same compound, the Activity in the assay with A-375 [2] is listed as 47.3%; with A-375 [17], 30.6%. The inhibition result in assay [14] is “Active”.
